# According to paper PMC3158820 (ACS chemical biology, 2011):
# “Also recorded” adds a separate entry of the source.
# Tests used:
# human ClpXP [1] = experiment: Steady state peptidase activity assay; assay type: biochemical
# human 20S proteasome = experiment: Steady state peptidase activity assay; assay type: biochemical; conditions: 2 µM DBN93, 200 nM human 20S proteasome, 100 µM FRETN 89–98, 500 µM ATP
# Method in brief: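 Run in 50 mM HEPES pH 8.0, 5 mM Mg(OAc)₂, 2 mM DTT at 37 °C, with reactions started by adding 20S proteasome. Cleavage was read as fluorescence emission at 420 nm (ex 320 nm). Rate was taken from the slope of the linear phase of the time course.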
# human Lon [2] = biological target: T1, human Lon (Homo sapiens, UniProt P36776); experiment: Time-dependent inhibition of human Lon peptidase activity; assay type: biochemical
# T1 sequence (P36776 68-959): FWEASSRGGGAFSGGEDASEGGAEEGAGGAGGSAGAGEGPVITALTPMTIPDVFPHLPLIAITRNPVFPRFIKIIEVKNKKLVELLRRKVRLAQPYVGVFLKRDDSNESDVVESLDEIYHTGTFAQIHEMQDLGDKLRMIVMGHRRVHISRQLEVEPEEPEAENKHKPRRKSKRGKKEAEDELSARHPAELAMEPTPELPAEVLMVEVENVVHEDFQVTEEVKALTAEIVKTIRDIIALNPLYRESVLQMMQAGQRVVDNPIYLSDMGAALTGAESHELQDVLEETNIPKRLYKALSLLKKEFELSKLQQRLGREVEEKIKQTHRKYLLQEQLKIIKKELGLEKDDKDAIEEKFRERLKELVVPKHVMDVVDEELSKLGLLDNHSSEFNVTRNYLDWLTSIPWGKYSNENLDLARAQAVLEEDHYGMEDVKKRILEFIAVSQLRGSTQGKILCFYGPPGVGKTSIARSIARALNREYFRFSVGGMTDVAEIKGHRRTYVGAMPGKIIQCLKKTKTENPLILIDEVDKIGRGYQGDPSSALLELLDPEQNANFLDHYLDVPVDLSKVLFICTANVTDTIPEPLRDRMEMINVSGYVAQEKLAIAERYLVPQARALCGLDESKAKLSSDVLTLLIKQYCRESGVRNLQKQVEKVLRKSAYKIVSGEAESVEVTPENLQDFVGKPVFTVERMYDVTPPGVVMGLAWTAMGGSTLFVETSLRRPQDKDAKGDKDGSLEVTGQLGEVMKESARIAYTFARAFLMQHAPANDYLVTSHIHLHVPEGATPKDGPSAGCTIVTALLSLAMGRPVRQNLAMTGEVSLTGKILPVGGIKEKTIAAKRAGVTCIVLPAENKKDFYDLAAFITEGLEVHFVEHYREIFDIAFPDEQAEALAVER
# human Lon [3] = biological target: T1, human Lon; experiment: Inhibition of α-casein degradation by hLon; assay type: biochemical; conditions: 10 µM DBN93, 10 µM casein, 1 µM hLon, 5 mM ATP, SDS-PAGE
# Method in brief: (§1)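 Digests in 50 mM Tris pH 8.1, 15 mM Mg(OAc)₂, 5 mM DTT were run at 37 °C ±inhibitor. Aliquots were quenched with SDS loading dye at time points from 0 to 90 min, run on 12.5% SDS-PAGE and stained with Coomassie Blue.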
# human ClpXP [4] = experiment: Inhibition of α-casein degradation by hClpXP; assay type: biochemical; conditions: 10 µM DBN93, 10 µM casein, 2 µM ClpX and 2 µM ClpP, 5 mM ATP, SDS-PAGE
# Method in brief: as §1
# [5] = test system: HeLa mitochondrial lysate immunodepleted of Lon; experiment: FRETN 89–98 cleavage in Lon-immunodepleted HeLa mitochondrial lysate; assay type: biochemical, human; conditions: 10 µM DBN93, 100 µM FRETN 89–98, 1 mM ATP; at least three trials
# Method in brief: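 Affinity-purified anti-hLon was incubated overnight at 4 °C with HeLa mitochondria in 25 mM Tris pH 7.5, 100 mM NaCl, 0.1% Tween 20. Protein A agarose was pelleted, and the supernatant was desalted into 50 mM KPi pH 7, 20% glycerol, 0.1% Tween 20, then Bradford-quantified. Emission at 420 nm (ex 320 nm) was read for 1 hr.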
# [6] = test system: Lon in isolated rat liver mitochondria; experiment: In organello degradation of 35S-labeled StAR in isolated mitochondria; assay type: cell-based
# Method in brief: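 ³⁵S-Met StAR precursor was made by in vitro transcription and reticulocyte-lysate translation, then imported for 30 min at 30 °C into rat liver mitochondria (600 µg) in HSB buffer with ATP, GTP, NADH and creatine kinase system. Non-imported protein was removed with trypsin on ice, then trypsin inhibitor. Pellets were chased at 30 °C ±inhibitor, TCA-precipitated, run on 12% SDS-PAGE with autoradiography, and bands quantified. Mean of 3 independent experiments, SEM, Student's t-test.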
# S. Typhimurium Lon = conditions: cited from earlier work
# [7] = S. Typhimurium Lon, error s.e.m.
substance,measurement,setting,value
dansyl-YRGIT-Abu-B(OH)2 [DBN93],inhibition of hClpXP,human ClpXP [1]; general statement,does not inhibit this protease; also recorded: not inhibited
same,effect on cleavage of FRETN 89–98 by hClpXP,"human ClpXP [1]; up to 4 µM DBN93 (1 and 4 µM, Figure 5a)",not affected
same,inhibition of 20S proteasome catalyzed cleavage of FRETN 89–98,human 20S proteasome,inhibited the cleavage; also recorded: inhibits
same,time dependence of inhibition of hLon peptidase activity,"human Lon [2]; Figure 3, panel a",inhibited by DBN93 in a time-dependent manner
same,Ki* of hLon vs Ki* of bacterial Lon,human Lon [2]; overall inhibitor potency,comparable to the Ki* determined previously for bacterial Lon
same,inhibition of α-casein degradation by hLon,human Lon [3],inhibited α-casein degradation by hLon
same,inhibition of α-casein degradation by hClpXP,human ClpXP [4],not by hClpXP
same,effect on peptide cleavage in Lon-immunodepleted mitochondria,[5],no decrease in peptide cleavage
same,inhibition of StAR degradation in mitochondria,"[6]; 10 µM DBN93, 1 or 2 hr chase, rat mitochondria, n=3",inhibits degradation of StAR
same,penetration of mitochondrial membranes,"[6]; intact rat mitochondria, 10 µM DBN93, inferred from StAR degradation",can penetrate the mitochondrial membranes
same,inhibition of Lon,S. Typhimurium Lon; 4 µM DBN93 (condition of the hClpXP test),completely inhibited
same,k3,S. Typhimurium Lon; [7],1.0 ± 0.3 × 10^5 M^−1s^−1
same,k4,S. Typhimurium Lon; [7],0.022 ± 0.007 s⁻¹
same,k5,S. Typhimurium Lon; [7],0.0032 ± 0.0003 s⁻¹
same,k6,S. Typhimurium Lon; [7],0.00028 ± 0.00002 s⁻¹
